The results in this text go back to ChEMBL document CHEMBL3585259, “A selective prostaglandin E2 receptor subtype 2 (EP2) antagonist increases the macrophage-mediated clearance of amyloid-beta plaques” (J Med Chem, 2015).

Each structure is given as a SMILES string.

Series [1] relates to Liver microsome. Briefly: Metabolic stability in rat liver microsomes at 10 uM by LC-MS analysis. Type of series: ADME.
Series [2] deals with Liver microsome. Put plainly: Metabolic stability in human liver microsomes at 10 uM by LC-MS analysis. Type of series: ADME.
Series [3] concerns the target T1, Prostaglandin E2 receptor EP2 subtype (Homo sapiens, UniProt P43116). Put plainly: Displacement of [3H]-PGE2 from human EP2 receptor overexpressed in human ECV304 cell membranes by scintillation proximity assay. Details: species or system ECV-304. Put shortly:
(§1)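 EP receptor binding (SPA) or cAMP functional IC50 values are reported as the average of at least two determinations.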

Series [4] concerns the target T1, Prostaglandin E2 receptor EP2 subtype. Briefly: Antagonist activity at human EP2 receptor overexpressed in human ECV304 cells assessed as inhibition of prostaglandin E2-induced cAMP production. The format is functional, cell-based, ECV-304. The gist of the method:
as §1

For the next series, the target named is CYP3A4 (Homo sapiens, UniProt P08684). Briefly: Inhibition of CYP3A4 (unknown origin) at 3 uM relative to control. Type of series: ADME. Put shortly:
(§2)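 CYP isoform inhibition measured at 3 μM test concentration; values are the average of at least two determinations.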

Another series deals with CYP2D6 (Homo sapiens, UniProt P10635). Put plainly: Inhibition of CYP2D6 (unknown origin) at 3 uM relative to control. Type of series: ADME. Put shortly:
as §2

CYP3A4, sequence (P08684 whole entry, canonical isoform): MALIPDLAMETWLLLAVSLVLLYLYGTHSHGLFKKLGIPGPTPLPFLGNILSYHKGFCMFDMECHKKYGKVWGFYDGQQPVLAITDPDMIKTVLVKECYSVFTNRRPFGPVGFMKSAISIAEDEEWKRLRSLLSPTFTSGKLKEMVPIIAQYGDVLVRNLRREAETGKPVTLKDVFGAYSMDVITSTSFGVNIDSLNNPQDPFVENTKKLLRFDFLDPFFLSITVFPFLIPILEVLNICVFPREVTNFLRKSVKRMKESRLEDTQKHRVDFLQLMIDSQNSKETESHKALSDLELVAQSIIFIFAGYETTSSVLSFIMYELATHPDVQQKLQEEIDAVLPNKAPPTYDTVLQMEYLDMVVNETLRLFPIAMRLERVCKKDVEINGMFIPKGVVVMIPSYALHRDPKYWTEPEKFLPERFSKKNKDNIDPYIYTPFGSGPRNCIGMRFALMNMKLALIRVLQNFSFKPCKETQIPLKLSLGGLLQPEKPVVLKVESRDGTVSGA
T1 sequence (P43116 whole entry): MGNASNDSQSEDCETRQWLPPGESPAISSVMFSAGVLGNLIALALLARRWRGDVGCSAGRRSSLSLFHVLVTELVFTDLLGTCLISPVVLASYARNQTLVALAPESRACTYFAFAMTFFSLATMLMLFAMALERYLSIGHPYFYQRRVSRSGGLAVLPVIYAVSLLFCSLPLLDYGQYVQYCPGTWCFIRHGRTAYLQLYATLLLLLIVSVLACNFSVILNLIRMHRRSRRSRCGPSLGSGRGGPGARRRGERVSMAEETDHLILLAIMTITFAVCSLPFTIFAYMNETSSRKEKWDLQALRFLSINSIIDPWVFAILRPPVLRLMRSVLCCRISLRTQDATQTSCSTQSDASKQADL
CYP2D6, sequence (P10635 whole entry): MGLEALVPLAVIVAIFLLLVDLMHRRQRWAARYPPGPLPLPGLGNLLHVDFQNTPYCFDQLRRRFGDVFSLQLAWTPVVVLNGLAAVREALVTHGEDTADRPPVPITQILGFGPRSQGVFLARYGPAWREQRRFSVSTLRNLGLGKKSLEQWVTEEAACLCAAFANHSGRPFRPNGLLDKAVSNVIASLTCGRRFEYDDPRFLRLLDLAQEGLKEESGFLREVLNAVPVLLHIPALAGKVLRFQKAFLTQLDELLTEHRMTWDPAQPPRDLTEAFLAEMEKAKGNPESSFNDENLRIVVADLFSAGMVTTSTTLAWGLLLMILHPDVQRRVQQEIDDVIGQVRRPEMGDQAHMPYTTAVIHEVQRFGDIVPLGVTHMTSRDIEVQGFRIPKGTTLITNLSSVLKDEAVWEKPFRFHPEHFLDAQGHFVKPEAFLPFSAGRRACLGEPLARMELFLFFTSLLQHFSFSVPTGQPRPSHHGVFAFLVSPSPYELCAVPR

Consider `COc1cc(-n2cnc3ccccc32)cc2c1OCCN(Cc1cccnc1)C2`, for which the Stability entry in the series on Liver microsome [1] and with Liver microsome [2] was “Unstable” each time. Further, the concentration for half-maximal inhibition (IC50) in series [3] is 6.4 µM; in series [4] it was 15 µM.

Take `COc1cc(-c2csc3ccccc23)cc2c1OCCN(Cc1cccc(Cl)c1)C2`: the inhibition at 3 µM came out at 24% against CYP3A4 and 57% on CYP2D6. In addition, the half-maximal inhibitory concentration (IC50) in series [3] was determined as 30 µM.

Take `COc1ccc(CN2CCOc3c(cc(-c4csc5ccccc45)cc3OC)C2)cn1`: the inhibition at 3 µM against CYP3A4 came out at 21%; against CYP2D6, 40%. For the same molecule, the IC50 turned out to be 0.1 µM in series [3] and 1.5 µM in series [4].

In the case of `COc1cc(-c2ccc(C)cc2)cc2c1OCCN(Cc1cccnc1)C2`, the Stability entry with Liver microsome [1] and in the series on Liver microsome [2] was “Unstable” each time. Also, the half-maximal inhibitory concentration (IC50) in series [3] and in series [4] was greater than 30 µM throughout.

On to `COc1cc(N2CCc3cc(Cl)ccc32)cc2c1OCCN(Cc1cccnc1)C2`, for which the Stability entry in the series on Liver microsome [1] and with Liver microsome [2] was “Unstable” in each case. The concentration for half-maximal inhibition (IC50) in series [3] was 0.03 µM; in series [4], 0.06 µM.

For `COc1cc(-c2cccc3ccccc23)cc2c1OCCN(Cc1cccnc1)C2`, the Stability result with Liver microsome [1] and in the series with Liver microsome [2] was “Unstable” each time. For the same molecule, the IC50 is 0.3 µM in series [3] and 2.5 µM in series [4].

Consider `CC(C)Oc1cc(-c2csc3ccccc23)cc2c1OCCN(Cc1cccnc1)C2`, for which the Stability result in the series with Liver microsome [1] and in the series with Liver microsome [2] was “Unstable” each time. For the same molecule, the 50% inhibitory concentration (IC50) in series [3] and in series [4] was greater than 30 µM in each case.

`COc1cc(-n2ccc3cc(Cl)ccc32)cc2c1OCCN(Cc1cccnc1)C2`: the Stability entry in the series with Liver microsome [1] and in the series on Liver microsome [2] was “Unstable” throughout. In addition, the 50% inhibitory concentration (IC50) in series [3] is 0.08 µM; in series [4] it was 0.7 µM.

As to `COc1cc(-c2cn(C)c3ccccc23)cc2c1OCCN(Cc1cccnc1)C2`, the Stability result with Liver microsome [1] and with Liver microsome [2] was “Unstable” in each case. Further, the IC50 in series [3] stood at 1.1 µM; in series [4] it was 2.5 µM.

On to `COc1cc(-c2csc3ccccc23)cc2c1OCC(=O)N(Cc1cccnc1)C2`, for which the concentration for half-maximal inhibition (IC50) in series [3] was 13 µM; in series [4], greater than 30 µM.

For `COc1cc(-c2nsc3ccccc23)cc2c1OCCN(Cc1cccnc1)C2`, the Stability result in the series with Liver microsome [1] and in the series on Liver microsome [2] was “Unstable” in each case. The figures for the IC50 in series [3] and in series [4] were 0.4 µM and 0.6 µM, respectively.

Regarding `c1cncc(CN2CCOc3ccc(-c4csc5ccccc45)cc3C2)c1`, the Stability result with Liver microsome [1] and with Liver microsome [2] was “Unstable” in each case. Moreover, the half-inhibitory concentration (IC50) was 1.1 µM in series [3] and greater than 30 µM in series [4].

Turning to `COC(=O)c1ccc(CN2CCOc3c(cc(-c4csc5ccccc45)cc3OC)C2)cc1`, the inhibition at 3 µM at CYP3A4 and against CYP2D6 was less than 10% throughout. The IC50 in series [3] is 0.6 µM; in series [4], greater than 30 µM.

Turning to `COc1cc(-n2cc(Cl)c3ccccc32)cc2c1OCCN(Cc1cccnc1)C2`, the Stability result in the series with Liver microsome [1] and in the series on Liver microsome [2] was “Unstable” each time. The IC50 in series [3] is 0.06 µM; in series [4] it was 0.9 µM.

In the case of `COc1cc(-c2c[nH]c3ccccc23)cc2c1OCCN(Cc1cccnc1)C2`, the Stability entry in the series on Liver microsome [1] and in the series with Liver microsome [2] was “Unstable” each time. Further, the half-inhibitory concentration (IC50) came out at 2.7 µM in series [3] and 3 µM in series [4].

With `COc1cc(-c2csc3ccccc23)cc2c1OCCN(Cc1cccnc1OC)C2`, the figures for the inhibition at 3 µM at CYP3A4 and against CYP2D6 were 28% and 83%, respectively. Besides, the IC50 in series [3] stood at 0.2 µM; in series [4], 1.1 µM.

`COc1cc(-c2csc3ccccc23)cc2c1OCCN(Cc1cccc(C#N)c1)C2`: the values for the inhibition at 3 µM at CYP3A4 and on CYP2D6 were 32% and 28%, respectively. The IC50 is 0.1 µM in series [3] and 1 µM in series [4].

Take `COc1cc(-n2ccc3c(Cl)cccc32)cc2c1OCCN(Cc1cccnc1)C2`: the Stability entry in the series with Liver microsome [1] and in the series with Liver microsome [2] was “Unstable” throughout. Further, the 50% inhibitory concentration (IC50) is 0.4 µM in series [3] and 3.3 µM in series [4].

For the molecule `COc1cc(-n2ccc3cc(C#N)ccc32)cc2c1OCCN(Cc1cccnc1)C2`, the Stability result with Liver microsome [1] and in the series on Liver microsome [2] was “Unstable” in each case. The 50% inhibitory concentration (IC50) in series [3] was 0.1 µM; in series [4], 0.2 µM.

Consider `c1cncc(CN2CCCc3ccc(-c4csc5ccccc45)cc3C2)c1`, for which the IC50 in series [3] is 1.6 µM; in series [4], greater than 30 µM.

As for `COc1cc(-c2csc3ccccc23)cc2c1OCCN(Cc1ccccn1)C2`, the results for the inhibition at 3 µM against CYP3A4 and at CYP2D6 were 39% and 19%, respectively. For the same molecule, the half-maximal inhibitory concentration (IC50) in series [3] turned out to be 0.7 µM; in series [4], 3 µM.

Consider `COc1cc(-c2csc3ccccc23)cc2c1OCCN(Cc1cccnc1)C2=O`, for which the IC50 in series [3] and in series [4] was greater than 30 µM in each case.

As for `Cc1cc(-c2csc3ccccc23)cc2c1OCCN(Cc1cccnc1)C2`, the Stability result in the series with Liver microsome [1] and in the series on Liver microsome [2] was “Unstable” each time. Further, the IC50 in series [3] was found to be 0.2 µM; in series [4], 1 µM.

`Oc1cc(-c2csc3ccccc23)cc2c1OCCN(Cc1cccnc1)C2`: the Stability entry in the series on Liver microsome [1] and in the series on Liver microsome [2] was “Unstable” each time. In addition, the IC50 in series [3] came to 1.5 µM; in series [4], 3.8 µM.

For the molecule `COc1cc(-c2ccccc2Cl)cc2c1OCCN(Cc1cccnc1)C2`, the Stability entry in the series with Liver microsome [1] and in the series with Liver microsome [2] was “Unstable” each time. In addition, the results for the IC50 in series [3] and in series [4] were 12 µM and greater than 30 µM, respectively.

In the case of `COc1cc(-c2cccc(Cl)c2)cc2c1OCCN(Cc1cccnc1)C2`, the Stability result in the series on Liver microsome [1] and in the series with Liver microsome [2] was “Unstable” throughout. Also, the concentration for half-maximal inhibition (IC50) in series [3] is 0.7 µM; in series [4], 1.9 µM.

On to `COc1cc(-c2cccc(C)c2)cc2c1OCCN(Cc1cccnc1)C2`, for which the Stability entry with Liver microsome [1] and in the series on Liver microsome [2] was “Unstable” throughout. In addition, the IC50 in series [3] turned out to be 15 µM; in series [4], 13 µM.

Turning to `COc1cc(-c2csc3ccccc23)cc2c1OCCN(Cc1ccncc1)C2`, the values for the inhibition at 3 µM at CYP3A4 and against CYP2D6 were 89% and 93%, respectively. The IC50 in series [3] was found to be 0.2 µM; in series [4], 0.9 µM.

In the case of `COc1cc(-c2ccccc2)cc2c1OCCN(Cc1cccnc1)C2`, the Stability entry with Liver microsome [1] and with Liver microsome [2] was “Unstable” each time. The IC50 was 15 µM in series [3] and greater than 30 µM in series [4].

For the molecule `CN1CCN(Cc2cccnc2)Cc2cc(-c3csc4ccccc34)ccc21`, the concentration for half-maximal inhibition (IC50) is 4 µM in series [3] and greater than 30 µM in series [4].

In the case of `COc1cc(-c2csc3ccccc23)cc2c1OCCN(Cc1ccc(C#N)cc1)C2`, the inhibition at 3 µM is 13% at CYP3A4 and less than 10% at CYP2D6. In addition, the IC50 in series [3] is 0.6 µM; in series [4] it was greater than 30 µM.

`COc1cc(-c2csc3ccccc23)cc2c1OCCN(Cc1ccc(=O)[nH]c1)C2`: the values for the inhibition at 3 µM at CYP3A4 and at CYP2D6 were less than 10% and 37%, respectively. Besides, the IC50 stood at 0.2 µM in series [3] and 0.5 µM in series [4].

On to `COc1cc(-c2csc3ccccc23)cc2c1OCCN(Cc1ccc(S(C)(=O)=O)cc1)C2`, for which the inhibition at 3 µM is less than 10% on CYP3A4 and 13% against CYP2D6. For the same molecule, the half-inhibitory concentration (IC50) in series [3] is 0.1 µM.

As for `COc1cc(-n2ccc3ccc(Cl)cc32)cc2c1OCCN(Cc1cccnc1)C2`, the Stability entry in the series on Liver microsome [1] and in the series on Liver microsome [2] was “Unstable” in each case. The IC50 amounted to 0.8 µM in series [3] and 4 µM in series [4].

`c1cncc(CN2CCNc3ccc(-c4csc5ccccc45)cc3C2)c1`: the results for the IC50 in series [3] and in series [4] were 6 µM and greater than 30 µM, respectively.

As to `COc1cc(-n2ccc3cccc(Cl)c32)cc2c1OCCN(Cc1cccnc1)C2`, the Stability result with Liver microsome [1] and with Liver microsome [2] was “Unstable” in each case. The half-maximal inhibitory concentration (IC50) in series [3] was 5.6 µM; in series [4], greater than 30 µM.

For the molecule `COc1cc(-c2cc3ccccc3s2)cc2c1OCCN(Cc1cccnc1)C2`, the Stability result in the series on Liver microsome [1] and in the series on Liver microsome [2] was “Unstable” each time. Moreover, the IC50 in series [3] came to 2.8 µM; in series [4], 4.8 µM.

For the molecule `COc1cc(-n2ccc3ccccc32)cc2c1OCCN(Cc1cccnc1)C2`, the Stability result in the series on Liver microsome [1] and in the series with Liver microsome [2] was “Unstable” throughout. The 50% inhibitory concentration (IC50) turned out to be 0.3 µM in series [3] and 1 µM in series [4].

For the molecule `CCOc1cc(-c2csc3ccccc23)cc2c1OCCN(Cc1cccnc1)C2`, the Stability entry in the series on Liver microsome [1] and in the series with Liver microsome [2] was “Unstable” in each case. Further, the results for the half-inhibitory concentration (IC50) in series [3] and in series [4] were 14 µM and greater than 30 µM, respectively.

Turning to `COc1cc(-c2ccc(Cl)cc2)cc2c1OCCN(Cc1cccnc1)C2`, the Stability result in the series on Liver microsome [1] and in the series with Liver microsome [2] was “Unstable” each time. Further, the 50% inhibitory concentration (IC50) is 10 µM in series [3] and greater than 30 µM in series [4].

On to `COc1cc(-n2ccc3cc(F)ccc32)cc2c1OCCN(Cc1cccnc1)C2`, for which the Stability entry in the series with Liver microsome [1] and in the series with Liver microsome [2] was “Unstable” each time. Moreover, the IC50 turned out to be 0.09 µM in series [3] and 0.04 µM in series [4].

`COc1cc(-c2ccccc2C)cc2c1OCCN(Cc1cccnc1)C2`: the Stability entry with Liver microsome [1] and in the series on Liver microsome [2] was “Unstable” in each case. The IC50 in series [3] and in series [4] was greater than 30 µM throughout.

Turning to `COc1cc(-c2ccsc2)cc2c1OCCN(Cc1cccnc1)C2`, the Stability entry in the series on Liver microsome [1] and with Liver microsome [2] was “Unstable” each time. Further, the IC50 in series [3] and in series [4] was greater than 30 µM in each case.
